The results in this text go back to ChEMBL document CHEMBL3120099, “Novel S1P(1) receptor agonists--part 2: from bicyclo[3.1.0]hexane-fused thiophenes to isobutyl substituted thiophenes” (J Med Chem, 2014).

As a reminder, the EC50 is the concentration that produces a half-maximal response.

A value given as a limit tells only on which side of the number the result lay.

In data set [1] the target is Sphingosine 1-phosphate receptor 3 (Homo sapiens, UniProt Q99500). In words: Agonist activity at human recombinant S1P3 receptor expressed in CHO cells assessed as membrane-bound 35S-GTPgammaS incubated 30 mins prior to substrate addition measured after 1 hr by topcount scintillation counting analysis. Format: functional, cell-based. On the technique in general: GTPγS resists hydrolysis and so accumulates on activated G proteins.
Chain of Sphingosine 1-phosphate receptor 3 (Q99500 whole entry): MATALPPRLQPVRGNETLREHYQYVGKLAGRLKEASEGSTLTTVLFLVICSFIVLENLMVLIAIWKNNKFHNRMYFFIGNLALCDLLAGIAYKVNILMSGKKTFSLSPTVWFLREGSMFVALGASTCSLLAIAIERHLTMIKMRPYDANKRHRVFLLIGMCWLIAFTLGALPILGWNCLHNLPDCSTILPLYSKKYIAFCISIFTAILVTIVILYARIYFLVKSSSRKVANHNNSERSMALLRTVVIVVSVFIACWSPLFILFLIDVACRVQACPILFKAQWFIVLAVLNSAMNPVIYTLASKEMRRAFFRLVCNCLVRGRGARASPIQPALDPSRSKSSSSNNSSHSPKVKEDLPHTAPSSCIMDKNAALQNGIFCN

In data set [2] the target is Sphingosine 1-phosphate receptor 1 (Homo sapiens, UniProt P21453). In words: Agonist activity at human recombinant S1P1 receptor expressed in CHO cells assessed as membrane-bound 35S-GTPgammaS incubated 30 mins prior to substrate addition measured after 1 hr by topcount scintillation counting analysis. Format: functional, cell-based.
Chain of Sphingosine 1-phosphate receptor 1 (P21453 whole entry): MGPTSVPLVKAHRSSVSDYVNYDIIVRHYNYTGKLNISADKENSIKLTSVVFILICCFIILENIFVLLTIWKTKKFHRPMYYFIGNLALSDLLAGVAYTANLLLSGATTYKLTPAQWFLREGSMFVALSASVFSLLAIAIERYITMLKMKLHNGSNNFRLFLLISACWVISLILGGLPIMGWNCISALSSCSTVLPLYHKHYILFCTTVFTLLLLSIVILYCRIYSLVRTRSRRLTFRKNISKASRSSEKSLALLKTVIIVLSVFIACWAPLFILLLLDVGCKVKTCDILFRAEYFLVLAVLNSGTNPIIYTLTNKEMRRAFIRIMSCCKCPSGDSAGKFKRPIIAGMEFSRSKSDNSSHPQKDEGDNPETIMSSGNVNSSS
The species named for another data set is Homo sapiens. In words: Selectivity ratio of EC50 for human recombinant S1P3 receptor to EC50 for human recombinant S1P1 receptor. Summed up:
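GDP was 1 μM for S1P1 and 3 μM for S1P3. Compounds (up to 10 μM) were preincubated 30 min at rt, then incubated 1 h at rt. Bound label was counted after filtration. 10 μM S1P defined maximum. EC50s are geometric means of ≥3 independent duplicate runs.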

For data set [3], the system named is Rattus norvegicus. In words: Lymphopenic activity in Wistar rat assessed as reduction in blood lymphocyte count at 10 mg/kg, po after 24 hrs. Format: functional. In outline:
(§1)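 Normotensive male Wistar rats given 1–10 mg/kg by gavage in 5% DMSO/7.5% succinylated gelatin. Blood taken before and 3, 6 and 24 h after dosing, with later times for some compounds. Lymphocytes counted by hematology analyzer. % LC change calculated per animal relative to the predose value (=100%). Mean ± SEM.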

The subject of data set [4] is Rattus norvegicus. In words: Lymphopenic activity in Wistar rat assessed as reduction in blood lymphocyte count at 10 mg/kg, po after 6 hrs. Format: functional. More on the design: scale not given: the % may be the effect or the level left. In outline: as §1
Data set [5] deals with Rattus norvegicus. In words: Lymphopenic activity in Wistar rat assessed as reduction in blood lymphocyte count at 10 mg/kg, po after 3 hrs. More on the design: scale not given: the % may be the effect or the level left. Format: functional. Summed up:
as §1

A short description of data set [6]: Plasma concentration in Wistar rat at 10 mg/kg, po after 3 hrs. Format: ADME, organism-based. More on the design: dose 10 mg/kg, route oral.
A short description of data set [7]: Plasma concentration in Wistar rat at 10 mg/kg, po after 6 hrs. More on the design: dose 10 mg/kg, route oral. Format: ADME, organism-based.
Data set [8] can be described thus: Plasma concentration in Wistar rat at 10 mg/kg, po after 24 hrs. Format: ADME, organism-based. Further details: dose 10 mg/kg, route oral.

`Cc1cc(CCC(=O)c2sc(C)c3c2CCC(C)(C)C3)cc(C)c1OCCNCCO`: the EC50 in [1] is more than 10000 nM; in data set [2] it was 11 nM.
Take `CCc1cc(-c2noc(-c3sc(CC)c4c3CCC3(CCCC3)C4)n2)cc(C)c1OC[C@@H](O)CNC(=O)CO`: the results for the EC50 in [1] and in data set [2] were 11 nM and 4.7 nM, respectively.
For `CCc1cc(-c2noc(-c3sc(CC)c4c3CCC3(CC3)C4)n2)cc(C)c1OC[C@@H](O)CNC(=O)CO` the same measures were 24 nM and 1.1 nM.
Regarding `CCc1cc(-c2noc(-c3scc4c3CCC(C)(C)C4)n2)cc(C)c1OCC(O)CNC(=O)CO` (racemic), in the data set listed under Homo sapiens, the Ratio EC50 stood at 100. Further, the concentration for a half-maximal effect (EC50) in data set [1] came to 314 nM; in data set [2] it was 1.7 nM.
For `CCc1cc(CCC(=O)c2scc3c2CCC(C)(C)C3)cc(C)c1OC[C@@H](O)CNC(=O)CO` the same measures were 100, 5270 nM and 4.8 nM.
As for `CCCCc1ccc(-c2nc(-c3cc(C)c(OCC(O)CNC(=O)CO)c(C)c3)no2)s1` (racemic), the concentration giving a half-maximal response (EC50) in [1] is 1250 nM; in data set [2] it was 4.7 nM. In the data set with Rattus norvegicus [3], the “% change in blood lymphocyte count from predose” value (“% change” below) is 18%. The Activity is recorded as -52% with Rattus norvegicus [4] and -66% in the data set on Rattus norvegicus [5].
As for `CCc1sc(C(=O)CCc2cc(C)c(OC[C@@H](O)CO)c(C)c2)c2c1CC1(CCCC1)CC2`, the EC50 in data set [1] was 62 nM; in data set [2] it was 0.4 nM.
As to `CCc1cc(-c2noc(-c3sc(CC)c4c3CCC(CC)(CC)C4)n2)cc(C)c1OC[C@@H](O)CNC(=O)CO`, the EC50 in [1] was determined as 1.2 nM; in data set [2] it was 6 nM.
`Cc1cc(CCC(=O)c2sc(C)c3c2CCC(C)(C)C3)cc(C)c1OCCCO`: the EC50 in data set [1] is 4450 nM; in data set [2], 71 nM.
Taken in the same sequence, the figures for `Cc1cc(CCC(=O)c2sc(C)c3c2CCC(C)(C)C3)cc(C)c1OCC(O)CN` (racemic) were more than 10000 nM and 7 nM.
As for `Cc1cc(-c2noc(-c3cc(CC(C)C)c(C)s3)n2)cc(C)c1OCC(O)CNC(=O)CO` (racemic), the half-maximal effective concentration (EC50) in data set [1] worked out at 236 nM; in data set [2], 1.5 nM. Further, the “% change” value in the data set with Rattus norvegicus [3] is -91%. Moreover, the results for the Activity with Rattus norvegicus [4] and in the data set on Rattus norvegicus [5] were -78% and -77%, respectively.
For `CCc1cc(-c2noc(-c3sc(OC)c4c3CCC(C)(C)C4)n2)cc(C)c1OC[C@@H](O)CNC(=O)CO`, the concentration for a half-maximal effect (EC50) in data set [1] amounted to 83 nM; in data set [2] it was 1.8 nM.
With `CCc1cc(-c2noc(-c3sc(CC)c4c3CCCC4)n2)cc(C)c1OC[C@@H](O)CNC(=O)CO`, the figures for the EC50 in data set [1] and in data set [2] were 172 nM and 0.9 nM, respectively.
Taken in the same sequence, the figures for `CCCc1sc(-c2nc(-c3cc(C)c(OC[C@@H](O)CNC(=O)CO)c(CC)c3)no2)c2c1CC(C)(C)CC2` were 11 nM and 20 nM.
Taken in the same sequence, the figures for `CCc1sc(C(=O)CCc2cc(C)c(OC[C@@H](O)CO)c(C)c2)c2c1CCCC2` were 3830 nM and 20 nM.
`Cc1cc(CCC(=O)c2sc(C)c3c2CCC(C)(C)C3)cc(C)c1OCC(O)CNCCO` (racemic): the figures for the EC50 in [1] and in data set [2] were more than 10000 nM and 14 nM, respectively.
For the compound `CCc1cc(CCC(=O)c2sc(OC)c3c2CCC(C)(C)C3)cc(C)c1OCC(O)CNC(=O)CO` (racemic), the results for the EC50 in [1] and in data set [2] were 3910 nM and 1.3 nM, respectively.
On to `CCCc1sc(C(=O)CCc2cc(C)c(OC[C@@H](O)CNC(=O)CO)c(CC)c2)c2c1CC(C)(C)CC2`, for which the results for the EC50 in data set [1] and in data set [2] were 25 nM and 1.3 nM, respectively.
For `CCc1cc(-c2noc(-c3sc(C)c4c3CCC(C)(C)C4)n2)cc(C)c1OCC(O)CNC(=O)CO` (racemic) the same measures were 122 nM and 1.5 nM.
`CCc1c(-c2nc(-c3cc(C)c(OCC(O)CNC(=O)CO)c(C)c3)no2)sc(C)c1CC(C)C` (racemic): the EC50 in [1] turned out to be 172 nM; in [2] it was 6.6 nM. The “% change” value with Rattus norvegicus [3] is reported as -25%. For the same compound, the Activity is -40% in the data set with Rattus norvegicus [4] and -30% in the data set on Rattus norvegicus [5].
On to `Cc1cc(CCC(=O)c2sc(C)c(CC(C)C)c2C)cc(C)c1OCC(O)CNC(=O)CO` (racemic), for which the EC50 in [1] turned out to be 5270 nM; in [2], 2.7 nM.
For `CCc1sc(C(=O)CCc2cc(C)c(OC[C@@H](O)CO)c(C)c2)c2c1CC1(CC2)CC1` the same measures were 819 nM and 1.1 nM.
In the case of `Cc1cc(CCC(=O)c2sc(C)c3c2CCC(C)(C)C3)cc(C)c1CCC(=O)O`, the EC50 was more than 10000 nM in data set [1] and 21 nM in data set [2].
As to `Cc1cc(CCC(=O)c2sc(C)c3c2CCC(C)(C)C3)cc(C)c1OCC(O)CNC(=O)CO` (racemic), the EC50 in data set [1] was 392 nM; in data set [2], 0.5 nM.
With `CCc1sc(C(=O)CCc2cc(C)c(OC[C@@H](O)CO)c(C)c2)c2c1CC(C)(C)CC2`, the values for the EC50 in [1] and in data set [2] were 126 nM and 0.4 nM, respectively.
For `Cc1cc(CCC(=O)c2sc(C)c3c2CCC(C)(C)C3)cc(C)c1O` the same measures were more than 10000 nM and 21 nM.
For the compound `Cc1cc(CCC(=O)c2sc(C)c3c2CCC(C)(C)C3)cc(C)c1OCC(O)CNCCC(=O)O` (racemic), the values for the 50% effective concentration (EC50) in data set [1] and in [2] were 569 nM and 1.2 nM, respectively.
For `Cc1cc(CCC(=O)c2sc(C)c3c2CCC(C)(C)C3)cc(C)c1OC[C@H](O)CO`, the Ratio EC50 in the data set filed under Homo sapiens amounted to 100. In addition, the EC50 in [1] worked out at 1100 nM; in data set [2] it was 3.4 nM.
`Cc1cc(CCC(=O)c2sc(C)c3c2CCC(C)(C)C3)cc(C)c1OCCO`: the EC50 in data set [1] was found to be 4450 nM; in data set [2], 19 nM.
Turning to `CCc1cc(CCC(=O)c2sc(C(F)(F)F)c3c2CCC(C)(C)C3)cc(C)c1OCC(O)CNC(=O)CO` (racemic), the EC50 in data set [1] was determined as 242 nM; in data set [2] it was 1.3 nM.
In the case of `Cc1cc(CCC(=O)c2ccc(CC(C)C)s2)cc(C)c1OCC(O)CNC(=O)CO` (racemic), the EC50 turned out to be 590 nM in data set [1] and 7.7 nM in [2].
`CCc1sc(C(=O)CCc2cc(C)c(OCC(O)CO)c(C)c2)c2c1C[C@@H](N(C)C)CC2` (mixture of isomers): the EC50 in data set [1] is more than 10000 nM; in data set [2], 1600 nM.
Regarding `CCc1cc(CCC(=O)c2sc(C)c3c2CCC(C)(C)C3)cc(C)c1OCC(O)CNC(=O)CO` (racemic), the EC50 in data set [1] was 4420 nM; in data set [2] it was 1.2 nM.
For `Cc1cc(CCC(=O)c2sc(C)c3c2CCC(C)(C)C3)cc(C)c1OCC(O)CN1CC(C(=O)O)C1` (racemic) the same measures were 1760 nM and 4.3 nM.
Consider `CCCc1ccc(-c2nc(-c3cc(C)c(OCC(O)CNC(=O)CO)c(C)c3)no2)s1` (racemic), for which the 50% effective concentration (EC50) in data set [1] worked out at 1150 nM; in [2], 0.9 nM. Moreover, the “% change” value in the data set on Rattus norvegicus [3] is on record as 31%. In addition, the Activity in the data set with Rattus norvegicus [4] was -59%; in the data set with Rattus norvegicus [5], -65%.
With `CCc1sc(C(=O)CCc2cc(C)c(OC[C@@H](O)CO)c(C)c2)c2c1CC(CC)(CC)CC2`, the EC50 in data set [1] worked out at 25 nM; in data set [2] it was 0.4 nM.
In data set [6], `CCc1ccc(-c2nc(-c3cc(C)c(OCC(O)CNC(=O)CO)c(C)c3)no2)s1` (racemic) displayed a concentration at 3 h of 490 ng/mL. Also, the 50% effective concentration (EC50) was found to be 1860 nM in data set [1] and 4.3 nM in [2]. In [7], this compound registered a concentration at 6 h of 190 ng/mL. Moreover, the concentration at 24 h in data set [8] was less than 2 ng/mL.
Take `Cc1cc(CCC(=O)c2sc(C)c3c2CCC(C)(C)C3)cc(C)c1OCCCNCCO`: the EC50 is more than 10000 nM in [1] and 48 nM in data set [2].
With `CCc1sc(C(=O)CCc2cc(C)c(OCC(O)CO)c(C)c2)c2c1C[C@@](C)(O)CC2` (mixture of isomers), the EC50 was more than 10000 nM in data set [1] and 79 nM in [2].
Taken in the same sequence, the figures for `CCc1sc(C(=O)CCc2cc(C)c(OCC(O)CO)c(C)c2)c2c1CC(C)CC2` (mixture of isomers) were 599 nM and 1.6 nM.
For `Cc1cc(CCC(=O)c2sc(C)c3c2CCC(C)(C)C3)cc(C)c1OCCN` the same measures were 8560 nM and 6.1 nM.
`CCc1ccc(-c2nc(-c3cc(C)c(OC[C@@H](O)CNC(=O)CO)c(C)c3)no2)s1`: the “% change” value in the data set with Rattus norvegicus [3] is 12%. The values for the Activity in the data set with Rattus norvegicus [4] and in the data set with Rattus norvegicus [5] were -77% and -73%, respectively.
On to `Cc1cc(-c2noc(-c3sc(C)c(CC(C)C)c3C)n2)cc(C)c1OCC(O)CNC(=O)CO` (racemic), for which the EC50 in [1] stood at 74 nM; in data set [2], 0.5 nM. Moreover, in the data set with Rattus norvegicus [3], the “% change” value is -93%. The Activity in the data set with Rattus norvegicus [4] was -86%; in the data set with Rattus norvegicus [5] it was -78%.
For the compound `Cc1cc(CCC(=O)c2sc(C)c3c2CCC(C)(C)C3)cc(C)c1OC[C@@H](O)CO`, the Ratio EC50 in the data set listed under Homo sapiens was 100. The figures for the EC50 in data set [1] and in [2] were 1400 nM and 2.6 nM, respectively.
In the case of `CCc1sc(C(=O)CCc2cc(C)c(OCC(O)CO)c(C)c2)c2c1C[C@@H](O)CC2` (mixture of isomers), the EC50 in [1] is more than 10000 nM; in data set [2], 860 nM.
